Data published in ChEMBL document CHEMBL1773005, “The antibacterial ent-eusynstyelamide B and eusynstyelamides D, E, and F from the Arctic bryozoan Tegella cf. spitzbergensis” (J Nat Prod, 2011).
Converted amounts (≈) assume the structure as drawn.

Columns and labels:
[1] = system: Staphylococcus aureus; experiment: Antibacterial activity against Staphylococcus aureus ATTC 9144 after 24 hrs by microtiter plate assay; assay type: functional; conditions: ATTC 9144, 24 h
Method in brief: (§1)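 Log-phase cultures grown at 37 C in Mueller Hinton broth, diluted to about 5 × 10^5 cells per well, then mixed 1:1 with compound dissolved in water. Growth followed by continuous optical density reading. MIC taken as the lowest concentration giving no OD change after 24 h at 37 C. Tested in duplicate over 2–100 μg/mL; cecropin B (25 μM) served as positive control.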

[2] = system: Corynebacterium glutamicum; experiment: Antibacterial activity against Corynebacterium glutamicum ATTC 13032 after 24 hrs by microtiter plate assay; assay type: functional; conditions: ATTC 13032, 24 h; method in brief: as §1
[3] = system: Staphylococcus aureus; experiment: Antibacterial activity against methicillin-resistant Staphylococcus aureus ATCC 33591 after 24 hrs by microtiter plate assay; assay type: functional; conditions: ATCC 33591, 24 h
Method in brief: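 Log-phase bacteria at about 5 × 10^5 cells per well in Mueller Hinton broth, 37 C, were mixed with compounds dissolved in water, 2–100 μg/mL, in duplicate. Optical density was monitored continuously. MIC was taken as the lowest concentration giving no change in optical density after 24 h. Cecropin B (25 μM) served as positive control.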

[4] = system: Escherichia coli; experiment: Antibacterial activity against Escherichia coli ATCC 25922 after 24 hrs by microtiter plate assay; assay type: functional; conditions: ATCC 25922, 24 h; method in brief: as §1
[5] = system: Pseudomonas aeruginosa; experiment: Antibacterial activity against Pseudomonas aeruginosa ATTC 27853 after 24 hrs by microtiter plate assay; assay type: functional; conditions: ATTC 27853, 24 h; method in brief: as §1
[6] = system: Candida albicans; experiment: Antifungal activity against Candida albicans ATCC 10231 after 48 hrs by microscopy; assay type: functional; conditions: ATCC 10231, 48 h
Method in brief: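 Yeast grown on potato dextrose agar with 2% glucose at room temperature, suspended in potato dextrose broth and counted in a Bürker chamber. Spores at 2 × 10^5/mL final were mixed with compounds dissolved in water and incubated at 37 C. MIC was the lowest concentration with no visible growth at 48 h, scored microscopically. Duplicates over 2–100 μg/mL; cecropin B (6.25 μM) as positive control.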

[7] = system: A2058; experiment: Anticancer activity against human A2058 cells after 72 hrs by CellTiter-96 cell viability assay; assay type: functional, cell-based; conditions: A2058, 72 h
Method in brief: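 A-2058 melanoma cells in exponential growth were seeded, incubated 24 h at 37 C, then exposed to compounds for 72 h. Viability was read by CellTiter96 reagent, 1 h colour development, absorbance at 485 nm. Duplicates over 2–100 μg/mL; IC50 determined.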

Row | SMILES | MIC [1] | MIC [2] | MIC [3] | MIC [4] | MIC [5] | MIC [6] | IC50 [7]
1 | N=C(N)NCCCCN1C(=O)[C@](O)(Cc2c[nH]c3cc(Br)ccc23)[C@@H](c2c[nH]c3cc(Br)ccc23)[C@]1(O)C(=O)NCCCCN [EUSYNSTYELAMIDE E] | 12.5 µg/mL (≈ 16.7 µM) | 12.5 µg/mL (≈ 16.7 µM) | 20 µg/mL (≈ 26.8 µM) | 12.5 µg/mL (≈ 16.7 µM) | 25 µg/mL (≈ 33.5 µM) | 100 µg/mL (≈ 134 µM) | 114 µM
2 | N=C(N)NCCCCNC(=O)[C@@]1(O)[C@H](c2c[nH]c3cc(Br)ccc23)[C@@](O)(Cc2c[nH]c3cc(Br)ccc23)C(=O)N1CCCCN [EUSYNSTYELAMIDE F] | 6.25 µg/mL (≈ 8.37 µM) | 6.25 µg/mL (≈ 8.37 µM) | > 50 µg/mL | 12.5 µg/mL (≈ 16.7 µM) | 12.5 µg/mL (≈ 16.7 µM) | 50 µg/mL (≈ 67 µM) | 
3 | NCCCCNC(=O)[C@@]1(O)[C@H](c2c[nH]c3cc(Br)ccc23)[C@@](O)(Cc2c[nH]c3cc(Br)ccc23)C(=O)N1CCCCN [EUSYNSTYELAMIDE D] | 12.5 µg/mL (≈ 17.7 µM) | 12.5 µg/mL (≈ 17.7 µM) | 20 µg/mL (≈ 28.4 µM) | 12.5 µg/mL (≈ 17.7 µM) | 25 µg/mL (≈ 35.5 µM) | 50 µg/mL (≈ 71 µM) | 57 µM
